Assay results as given in ChEMBL document CHEMBL5506039, “Discovery and Optimization of Tambjamines as a Novel Class of Antileishmanial Agents” (J Med Chem, 2024).

Legend:
Leishmania mexicana [1] = experiment: Antileishmanial activity against Leishmania mexicana MNYC/BZ/62/M379 amastigotes expressing red-shifted firefly luciferase from integrated ribosomal (28S) RNA locus infected in mouse J774.A1 cells assessed as parasite survival at 0.1 uM measured after 96 hrs by luminescence based analysis relative to control; format: functional; settings: MNYC/BZ/62/M379, J774.A1
[2] = Cytotoxicity against mouse J774.A1 cells assessed as cell survival at 0.1 uM measured after 96 hrs by SYBR Green II dye based analysis relative to control; format: toxicity; settings: read-out: Survival
In short: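 Uninfected J774A.1 mouse macrophages were plated at 1 × 10⁴ cells/well in DMEM with 10% heat-inactivated FBS and left 3 h at 37 °C to reattach. Compounds were added from DMSO, and analogues were screened at 0.1 μM. After 96 h at 37 °C in 5% CO₂, medium was removed. SYBR Green II (1:1000 in 1% Triton/PBS) was added for 1 h in the dark at room temperature, and fluorescence was read at Ex 485/Em 535 as a DNA-content measure of viability.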

Leishmania mexicana [3] = experiment: Antileishmanial activity against Leishmania mexicana MNYC/BZ/62/M379 amastigotes expressing red-shifted firefly luciferase from integrated ribosomal (28S) RNA locus infected in mouse J774.A1 cells assessed as inhibition of parasite growth at 0.1 uM measured after 96 hrs by luminescence based analysis relative to control; format: functional; settings: MNYC/BZ/62/M379, J774.A1, read-out: INH
Leishmania donovani = experiment: Antileishmanial activity against Leishmania donovani amastigotes expressing red-shifted firefly luciferase from integrated ribosomal (28S) RNA locus infected in mouse J774.A1 cells assessed as reduction in parasite growth measured after 96 hrs by luminescence based analysis; format: functional, organism-based; settings: J774.A1, 96 h
In short: (§1)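 J774A.1 macrophages infected with stationary-phase luciferase-expressing promastigotes at 10:1 parasites:macrophage, overnight at 37 °C, 5% CO₂. Non-internalized parasites washed off and 1 × 10⁴ cells/well replated in MEM/10% HI-FBS. Compounds in DMSO added as serial 3-fold dilutions (typically 10 μM–1 nM) for 96 h. Luciferase luminescence read; EC50 from log-transformed sigmoidal variable-slope fit. Mean ± SD of ≥2 independent experiments.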

[4] = Cytotoxicity against mouse J774.A1 cells assessed as reduction in cell survival measured after 96 hrs by SYBR Green II dye based analysis; format: toxicity
In short: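 Uninfected J774A.1 macrophages, 1 × 10⁴ cells/well in DMEM/10% HI-FBS, reattached 3 h, then exposed to compounds for 96 h. DNA content read after lysis with SYBR Green II (1:1000 in 1% Triton/PBS), 1 h dark at room temperature, fluorescence Ex 485/Em 535.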

[5] = Therapeutic index, ratio of EC50 for mouse J774.A1 cells to EC50 for antileishmanial activity against Leishmania mexicana MNYC/BZ/62/M379 amastigotes expressing red-shifted firefly luciferase from integrated ribosomal (28S) RNA locus infected in mouse J774.A1 cells; format: toxicity, cell-based; settings: read-out: TI
[6] = Therapeutic index, ratio of IC50 for human HepG2 cells to EC50 for antileishmanial activity against Leishmania donovani amastigotes expressing red-shifted firefly luciferase from integrated ribosomal (28S) RNA locus infected in mouse J774.A1 cells; format: toxicity, cell-based; settings: read-out: TI
In short: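 TI computed as HepG2 IC50 divided by L. donovani EC50. HepG2: MTT assay with 48 h exposure to 10–0.15 μg/mL (1.6-fold dilutions), triplicates, sigmoidal variable-slope fit. Amastigotes: J774A.1 macrophages infected with RS-luciferase promastigotes at 10:1, washed after 24 h, then 96 h compound exposure (3-fold dilutions, 10 μM–1 nM) in MEM/10% HI-FBS at 37 °C, 5% CO₂; luciferase readout.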

HepG2 = experiment: Cytotoxicity against human HepG2 cells assessed as inhibition of cell growth incubated for 48 hrs by MTT assay; format: toxicity, cell-based
In short: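 HepG2 cells, 2.5 × 10⁴/well in supplemented complete MEM, settled overnight at 37 °C, 5% CO₂. Compounds given as 11 duplicate 1.6-fold dilutions, 10 to 0.15 μg/mL, for 48 h. MTT added for 1 h in the dark at room temperature, formazan dissolved in acidified isopropanol, absorbance read. Triplicate runs; IC50 by sigmoidal variable-slope regression.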

[7] = Metabolic stability in pre-warmed pooled human liver microsomes assessed as half life at 1 uM measured upto 60 mins by LC-MS analysis; format: ADME, Microsome
In short: (§2)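 Compound at 1 μM final with 0.5 mg/mL pooled human or mouse liver microsomes, 1.3 mM NADP and 3.3 mM MgCl₂ in 100 mM potassium phosphate, pH 7.4. Reaction started with 1 U/mL G6PD at 37 °C with shaking.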

Leishmania mexicana [8] = experiment: Antileishmanial activity against Leishmania mexicana MNYC/BZ/62/M379 amastigotes expressing red-shifted firefly luciferase from integrated ribosomal (28S) RNA locus infected in mouse J774.A1 cells assessed as reduction in parasite survival measured after 96 hrs by luminescence based analysis; format: functional, organism-based; settings: MNYC/BZ/62/M379, J774.A1, 96 h; in short: as §1
[9] = Metabolic stability in pre-warmed pooled mouse liver microsomes assessed as half life at 1 uM measured upto 60 mins by LC-MS analysis; format: ADME, Microsome; in short: as §2

Row | SMILES | survival at 0.1 µM (Leishmania mexicana [1]) | viability at 96 h, 0.1 µM [2] | percent inhibition of parasite growth at 0.1 µM (Leishmania mexicana [3]) | EC50 (Leishmania donovani) | EC50 at 96 h [4] | selectivity ratio [5] | selectivity ratio [6] | IC50 (HepG2) | half-life at 1 µM [7] | EC50 (Leishmania mexicana [8]) | half-life at 1 µM [9]
1 | CC1=CC(c2ccc[nH]2)=N/C1=C\NC1CCCCCC1 | 26.3% | 88.4% | ~75% |  |  |  |  |  |  |  | 
2 | COC1=CC(c2ccc(Cc3ccc(OC)cc3)[nH]2)=N/C1=C\Nc1ccc(Cl)cc1 | 93.5% | 101% | ~7% |  |  |  |  |  |  |  | 
3 | CC1=C(C)/C(=C/NC2CCCCCCC2)N=C1c1ccc[nH]1 | 33.5% | 43.5% | < 80% |  |  |  |  |  |  |  | 
4 | COC1=CC(c2ccc[nH]2)=N/C1=C\N[C@H]1CC[C@H](C)CC1.Cl | 12.4% | 66.6% |  | 0.122 µM | 0.696 µM | 17 | 28 | 3.43 µM | 0.288 h | 0.04 µM | 
5 | COC1=CC(c2ccc[nH]2)=N/C1=C\Nc1ccc(Oc2ccc(C)cc2)cc1 | 26% | 69.8% |  | 0.285 µM | 2.74 µM | 29 | 6 | 1.73 µM | > 1 h | 0.093 µM | 0.782 h
6 | CCc1ccc(C2=N/C(=C\NC3CCCCCCC3)C(C)=C2C)[nH]1.Cl | 1.3% | 53.6% | > 96% |  | 0.573 µM | 18 |  |  | > 1 h | 0.0314 µM | > 1 h
7 | CCc1c(C)[nH]c(C2=N/C(=C\NC34CC5CC(CC(C5)C3)C4)C(C)=C2C)c1C.Cl | 10.7% | 63.5% |  | 0.0812 µM | 0.675 µM | 12 | 263 | 21.3 µM | > 1 h | 0.054 µM | 0.483 h
8 | CCC1=CC(c2ccc[nH]2)=N/C1=C\NC1CCCCCC1 | 42.1% | 88.7% | ~60% |  |  |  |  |  |  |  | 
9 | COC1=CC(c2ccc[nH]2)=N/C1=C\NCC1CCCCCC1.Cl | 5.3% | 72.2% |  | 0.088 µM | > 1 µM | > 21 | 69 | 6.06 µM | 0.31 h | 0.0485 µM | 
10 | Cl.Fc1cc(F)cc(OC2=CC(c3ccc[nH]3)=N/C2=C\NC23CC4CC(CC(C4)C2)C3)c1 | 27.3% | 59.3% |  | 0.184 µM | 0.68 µM | 8.6 | 323 | 59.4 µM | > 1 h | 0.079 µM | > 1 h
11 | Cl.Clc1ccc(OC2=CC(c3ccc[nH]3)=N/C2=C\NC23CC4CC(CC(C4)C2)C3)cc1 | 7.16% | 67.1% |  | 0.181 µM | 0.567 µM | 15 | 80 | 14.5 µM | > 1 h | 0.0383 µM | > 1 h
12 | COC1=CC(c2ccc[nH]2)=N/C1=C\Nc1ccc(F)c(OC)c1.Cl | 98.3% | 58.7% | ~2% |  |  |  |  |  | > 1 h |  | 
13 | COC1=CC(c2ccc[nH]2)=N/C1=C\Nc1ccc(Cl)c(OC)c1.Cl | 77.6% | 57.3% | ~22% |  |  |  |  |  | > 1 h |  | > 1 h
14 | CC1=C/C(=C\NC23CC4CC(CC(C4)C2)C3)N=C1c1ccc[nH]1.Cl | 15.4% | 86.9% |  | 0.1 µM | 1.13 µM | 24 | 300 |  | > 1 h | 0.048 µM | 
15 | COC1=CC(c2ccc[nH]2)=N/C1=C\N[C@H]1CC[C@H](C(F)(F)F)CC1.Cl | 9.48% | 74.4% |  | 0.198 µM | 1.1 µM | 24 | 26 | 5.12 µM | 0.217 h | 0.0467 µM | 
16 | CCCCCCN/C=C1\N=C(c2ccc[nH]2)C=C1OC.Cl | 11.1% | 127% |  | 0.118 µM | > 1 µM | > 19 | 226 | 26.7 µM | 0.285 h | 0.0525 µM | 
17 | Cl.FC(F)(F)Oc1ccc(C2=CC(c3ccc[nH]3)=N/C2=C\NC23CC4CC(CC(C4)C2)C3)cc1 | 39% | 70.6% |  | 0.398 µM | 0.908 µM | 10 | 215 | 85.5 µM | > 1 h | 0.0905 µM | > 1 h
18 | C(/NC1CCCCCC1)=C1/N=C(c2ccc[nH]2)C2=C1CCCC2.Cl | 24.7% | 80% |  | 0.101 µM | 0.252 µM | 3.4 | 61 | 6.2 µM | > 1 h | 0.074 µM | 
